Bioassay records from PubChem.
HEK293 NFkB inh: lowers PMA/ionomycin-induced NF-kB signal in HEK293 cells | HEK-293 NF-kB luciferase reporter, luminescence | inhibition, % at 3 µM | 0.21% of 62,000 active;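 active = inhibition above the mean of all tested compounds plus 3 SD, cut at about 40% in these data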
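System: NF-kB luciferase reporter HEK-293 cells | Replication: Single test | Control set: DMSO vs reference inhibitor | Evaluation: % inhibition | Schedule: 1 h pretreatment, 16 h stimulation, 37 °C | Probe or stimulus: PMA with ionomycin | Compound dosing: One dose, 3 µM | Detection: Luciferase luminescence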
5HT1E antag: antagonists of human 5-HT1E serotonin receptor; inhibition, % at 6 µM; CHO 5-HT1E Ga15 NFAT-bla reporter, FRET, antagonist; 0.99% of 65,000 active; AID 571; P28566;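 active = inhibition above a set limit, the mean inhibition across every tested compound plus 3 SD, cut at about 29% in these data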;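 note: signal is the 460 over 535 nm emission ratio of beta-lactamase substrate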
Target sequence (P28566 whole entry, looked up): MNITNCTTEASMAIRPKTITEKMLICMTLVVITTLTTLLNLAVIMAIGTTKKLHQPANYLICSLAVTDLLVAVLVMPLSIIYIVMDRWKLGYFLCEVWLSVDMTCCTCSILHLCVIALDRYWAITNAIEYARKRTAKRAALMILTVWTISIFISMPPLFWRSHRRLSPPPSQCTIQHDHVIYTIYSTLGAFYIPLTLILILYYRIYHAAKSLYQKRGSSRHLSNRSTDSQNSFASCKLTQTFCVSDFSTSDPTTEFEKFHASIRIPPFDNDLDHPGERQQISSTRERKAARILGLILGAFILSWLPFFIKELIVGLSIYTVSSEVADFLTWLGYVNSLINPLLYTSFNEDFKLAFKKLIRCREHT
5HT1a ag: 5-HT1a (human) receptor agonism. 0.56% of 65,000 active. P08908. AID 567. CHO 5-HT1a Ga15 NFAT-bla reporter, FRET ratio; 0% basal, 100% maximal reference agonist. activation, % at 10 µM;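 active = activation above the screen-wide mean activation plus 3 SD, cut at about 19% in these data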
HTR1E agonist: agonists of human 5-HT1E serotonin receptor | P28566 | CHO 5-HT1E Ga15 NFAT-bla reporter, FRET; 0% DMSO wells, 100% control agonist wells | activation, % at 6 µM | 0.69% of 65,000 active | AID 574;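 active = activation above a set limit, the screen-wide mean activation plus 3 SD, cut at about 8.5% in these data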
5HT1a antag: blocks the human serotonin 5-HT1a receptor; inhibition, % at 10 µM; AID 612; CHO 5-HT1a Ga15 NFAT-bla reporter, antagonist mode; P08908; 0.68% of 62,000 active;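 active = inhibition above the mean of all tested compounds plus 3 SD, cut at about 43% in these data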;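 note: receptor stimulated by 5-CT agonist at 100 nM near EC80; beta-lactamase reporter measured by ratiometric fluorescence of a cleavable substrate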
Numbers stand for hits; . = inactive; / = not tested or not shown. Hits are enriched below; roughly 2.6% of the tested compounds scored in any of these assays.

SMILES	HEK293 NFkB inh	5HT1E antag	5HT1a ag	HTR1E agonist	5HT1a antag
COc1ccccc1C(=O)N1CCN(c2cccc(Cl)c2)CC1	40	.	.	.	.
CCN(C(=O)c1cc2cc3ccc(C)cc3nc2o1)c1ccc(OC)cc1	.	.	.	.	46
O=C(O)CCC(=O)N1CCN(c2cccc(Cl)c2)CC1	.	.	.	21	.
CCCCn1c(=N)n(CC(O)COc2cccc(C)c2)c2ccccc21 (configuration not stated)	.	.	.	.	43
c1ccc(CC2CCN(c3nnnn3-c3ccccc3)CC2)cc1	.	32	.	.	.
NS(=O)(=O)c1ccc(NC(=O)COC(=O)CCNC(=O)NC23CC4CC(CC(C4)C2)C3)cc1	.	.	.	.	.
Cc1cccc(NC(=O)CSc2ncnc3c2oc2ccccc23)c1	.	.	.	.	.
COc1ccccc1C(=O)N1CCN(Cc2ccc3c(c2)OCO3)CC1	/	.	.	8.8	/
CCOC(=O)N1CCC(NC(=O)CC(NS(=O)(=O)c2ccc(Cl)cc2)c2ccco2)CC1 (configuration not stated)	.	.	29	.	.
CCCCCn1c(=N)n(CC(O)COc2ccccc2OC)c2ccccc21 (configuration not stated)	.	.	.	.	64
COc1ccc(C2C(C(=O)NCc3cccnc3)c3ccccc3C(=O)N2C)cc1OC (configuration not stated)	.	.	.	.	.
CCc1nnc(NC(=O)CSc2nnc(COc3cccc(C)c3)o2)s1	.	.	.	.	.
Cc1nn(Cc2c(Cl)cccc2Cl)c(C)c1NC(=O)c1cc(C(C)C)on1	44	.	.	.	.
CCC(C)NC(=O)N[C@@H](Cc1ccccc1)C(=O)O (some centres not stated)	.	.	61	.	.
CCN(CCCNS(=O)(=O)c1ccc2c(c1)CCN2C(C)=O)c1cccc(C)c1	.	.	.	.	.
O=C(c1cccc(F)c1)N1CCN(c2cccc(Cl)c2)CC1	.	.	.	.	.
COc1ccccc1OCC(O)Cn1c(=N)n(Cc2ccccc2)c2ccccc21 (configuration not stated)	.	.	.	.	.
CNc1nc(C)c(C#N)c(-c2ccccc2)c1C(C)=O	.	.	.	18	.
COC(=O)c1[nH]c2cc(OC)ccc2c1NC(=O)c1ccc2c(c1)OCO2	.	.	115	.	.
CCCN(CCC)S(=O)(=O)c1ccc(C(=O)Nc2nnc(-c3cccc(OC)c3)o2)cc1	45	.	.	.	.
Cc1cc(C(=O)Nc2c(C)nn(Cc3c(Cl)cccc3Cl)c2C)no1	.	.	.	.	.
O=S(=O)(c1ccccc1)N1CCN(c2nnnn2-c2ccccc2)CC1	.	.	.	.	.
O=C(CSc1nccn1-c1ccc(F)cc1)Nc1ccc2c(c1)OCO2	.	.	.	14	.
COc1ccc(CN2CCCC(C(=O)N3CCCC3)C2)cc1 (configuration not stated)	.	.	.	.	.
COc1nc(N(C#N)CC(N)=O)nc(N2CCCC2)n1	.	.	.	.	.
SMILES	HEK293 NFkB inh	5HT1E antag	5HT1a ag	HTR1E agonist	5HT1a antag
Cc1ccc(Cl)cc1N1CCN(C(=O)CCC(=O)O)CC1	.	.	.	14	.
c1ccc(Cn2nnc3c(Nc4ccc5c(c4)OCO5)nc(C4CC4)nc32)cc1	.	.	22	.	.
CN(C)CCN(Cc1ccccc1)c1ccnc(N(C)C)c1C#N	.	.	.	21	.
Cc1cc(C)cc(N2C(=O)C3C4C=CC(C4)C3C2=O)c1 (configuration not stated)	.	.	.	.	.
COc1ccc(-c2nn(CC(=O)N(C)C)c(=O)c3ccccc23)cc1	.	.	.	.	.
O=C(C1CCN(Cc2ccc(OCc3ccccc3)cc2)CC1)N1CCCC1	.	.	.	11	.
O=C(c1c(Cl)nc2sccn12)N1CCN(c2cccc(Cl)c2)CC1	.	42	.	.	.
Cc1onc(-c2ccccc2Cl)c1C(=O)N1CCN(c2cccc(Cl)c2)CC1	.	29	.	.	.
CC(C)NC(=O)c1cnc(N2CCN(c3ccccn3)CC2)c2ccccc12	.	.	.	.	.
CCOC(=O)C1CCN(C(=O)CSC2=NCCS2)CC1	.	.	.	.	.
OC(COC1CCCCC1)CN1CCN(c2ccccc2)CC1 (configuration not stated)	.	.	.	.	45
O=C(NCc1ccccc1)N[C@@H](Cc1ccccc1)C(=O)O	.	.	.	.	.
CCC1CCCCN1C(=O)CSc1nnc(-c2cccs2)o1 (configuration not stated)	.	.	28	.	.
CCS(=O)(=O)N1Cc2ccccc2CC1C(=O)N1CCN(c2ccccc2)CC1 (configuration not stated)	.	.	.	.	.
Cc1ccc(S(=O)(=O)NC(CC(=O)NC2CCCC2)c2ccco2)cc1 (configuration not stated)	.	.	.	.	.
Cc1cc(NC(=O)Cc2cccs2)nn1CC(=O)NCc1ccco1	.	.	.	16	.
CN(C)CCN(Cc1ccccc1)c1ccccn1	/	.	.	.	/
Cc1ccc(OCC(O)Cn2c(=N)n(CCN3CCOCC3)c3ccccc32)cc1 (configuration not stated)	.	.	.	.	.
CCCCNC1C(CC)C(CCC)C(C#N)(C#N)C1(C#N)C#N (configuration not stated)	.	37	.	.	63
CCc1nc(SCC(=O)Nc2nccs2)c2oc3ccccc3c2n1	.	38	.	.	.
COc1ccccc1NC(=O)CSc1ncnc2c1oc1ccccc12	.	36	.	.	.
COc1ccc(C2C(C#N)=C(/N=C/N3CCN(C)CC3)OC3=C2C(=O)CC(C)(C)C3)cc1OC (configuration not stated)	.	.	.	.	.
CCCCN1CCc2c([nH]c3c(C)cccc23)C1=O	.	.	.	.	.
CCc1nc(SCC(=O)Nc2ccc3c(c2)OCCO3)c2oc3ccccc3c2n1	.	.	.	.	.
Cc1ccc(C(=O)OCc2cn3ccccc3n2)cc1	.	.	101	.	.
SMILES	HEK293 NFkB inh	5HT1E antag	5HT1a ag	HTR1E agonist	5HT1a antag
CC(=O)Nc1nc(C)nc(-c2ccccc2)c1C(C)=O	.	.	.	.	.
CCOC(=O)C1CCN(C(=O)Cc2c(C(=O)O)n(C)c3ccccc23)CC1	.	.	.	117	.
Cc1cc(NC(=O)C2CCN(S(=O)(=O)c3cnc[nH]3)CC2)ccc1Br	.	.	.	.	.
CCOC(=O)CNc1c(N2CCN(c3ccccn3)CC2)c(=O)c1=O	.	.	.	.	.
COC(=O)c1cc(Br)c(=O)n(-c2cc(C)on2)c1	/	.	.	.	/
CCN1CCN(c2ncc(C(=O)Nc3ccccc3C(=O)OC)c3ccccc23)CC1	.	.	.	17	.
CCCN(CCC)S(=O)(=O)c1ccc(C(=O)Nc2nnc(-c3cc(OC)cc(OC)c3)o2)cc1	.	.	.	.	.
